Source: ChEMBL document CHEMBL4311987, “Discovery of novel allosteric site and covalent inhibitors of FBPase with potent hypoglycemic effects” (Eur J Med Chem, 2019)
The source made the active and inactive calls. No cut-off for these calls is given here.

Key:
[1] = tested on: Hepatocyte; experiment: Inhibition of glucose production in cAMP and Dex pre-treated C57BLKS rat Primary hepatocytes incubated for 3 hrs by glucose assay kit method; type: functional, cell-based
Method in brief: (§1)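 Rat primary hepatocytes cultured overnight in DMEM/10% FBS, then pretreated with compounds for 3 h in fresh medium. Switched to glucose-free DMEM with 2 mM sodium pyruvate, 20 mM sodium lactate and compound for 3 h. Medium glucose measured with a kit and normalized to BCA protein. Pathological arm adds 1 µM dexamethasone plus 200 µM cAMP for 3 h. Means ± SEM, n=4.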

[2] = Acute toxicity in C57BL/6 mouse assessed as allergic action at 600 mg/kg, po observed for 14 days; type: organism-based; settings: in vivo, 336 h
Method in brief: (§2)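 Sixteen male C57BL/6 mice, 8 weeks old, were randomised into two groups. Each group got a single oral dose on day 1, either vehicle or 600 mg/kg. Animals were watched for 14 days for mortality, body-weight loss and allergic reactions, against controls.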

[3] = tested on: Hepatocyte; experiment: Inhibition of glucose production in C57BLKS rat Primary hepatocytes incubated for 3 hrs by glucose assay kit method; type: functional, cell-based; method in brief: as §1
[4] = tested on: Hepatocyte; experiment: Inhibition of lipid accumulation in C57BLKS rat Primary hepatocytes assessed as reduction in insulin and glucose-induced TG level at 10 uM incubated for 24 hrs; type: functional, cell-based
Method in brief: (§3)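 After overnight culture in DMEM, rat primary hepatocytes pretreated with compounds, then held in 25 mM glucose plus 500 nM insulin for 24 h to induce lipid accumulation. Triglyceride and total cholesterol measured with assay kits and normalized to BCA protein. Means ± SEM of four independent experiments.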

[5] = tested on: Hepatocyte; experiment: Inhibition of lipid accumulation in C57BLKS rat Primary hepatocytes assessed as reduction in insulin and glucose-induced TC level at 10 uM incubated for 24 hrs; type: functional, cell-based; method in brief: as §3
[6] = Cytotoxicity against C57BLKS rat Primary hepatocytes assessed as cell viability incubated for 6 hrs by SRB assay; type: cell-based, Hepatocyte; settings: read-out: Activity
Method in brief: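 Rat primary hepatocytes under physiological conditions exposed to compounds for 6 h. Viability read by sulforhodamine B staining. Means ± SEM of four independent experiments.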

[7] = tested on: Hepatocyte; experiment: Inhibition of glucose production in C57BLKS rat Primary hepatocytes at 400 uM incubated for 3 hrs by glucose assay kit method relative to control; type: functional; method in brief: as §1
[8] = tested on: Hepatocyte; experiment: Inhibition of lipid accumulation in C57BLKS rat Primary hepatocytes assessed as reduction in insulin and glucose-induced TG level at 100 uM incubated for 24 hrs; type: functional, cell-based; method in brief: as §3
[9] = tested on: Hepatocyte; experiment: Inhibition of glucose production in cAMP and Dex pre-treated C57BLKS rat Primary hepatocytes at 100 uM incubated for 3 hrs by glucose assay kit method; type: functional; method in brief: as §1
[10] = Acute toxicity in C57BL/6 mouse assessed as mortality at 600 mg/kg, po observed for 14 days; type: organism-based; settings: in vivo, 336 h; method in brief: as §2
[11] = Acute toxicity in C57BL/6 mouse assessed as weight loss at 600 mg/kg, po observed for 14 days; type: organism-based; settings: in vivo, 336 h; method in brief: as §2
[12] = tested on: Hepatocyte; experiment: Cytotoxicity against C57BLKS rat Primary hepatocytes assessed as cell viability by measuring cellular protein level at 25 to 100 uM in presence of insulin and glucose by bicinchoninic acid method; type: cell-based
Method in brief: (§4)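 Primary hepatocytes isolated from rat, cultured overnight in DMEM with 10% FBS, then exposed to compounds. Cellular protein per group measured by bicinchoninic acid (BCA) method as a viability control. The same protein values serve to normalize glucose, TG and TC contents. Pathological stimulation where applicable: 1 µM dexamethasone plus 200 µM cAMP, or 25 mM glucose plus 500 nM insulin for 24 h. Means ± SEM, four independent experiments.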

[13] = tested on: Hepatocyte; experiment: Inhibition of lipid accumulation in C57BLKS rat Primary hepatocytes assessed as reduction in insulin and glucose-induced TC level incubated for 24 hrs; type: functional, cell-based; method in brief: as §3
[14] = species on record: Homo sapiens; experiment: Selectivity index, ratio of IC50 for human FBPase C128S mutant expressed in Escherichia coli BL21 (DE3) to IC50 for human FBPase expressed in Escherichia coli BL21 (DE3)
Method in brief: (§5)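 IC50 values for each FBPase point mutant and for wild-type human FBPase came from the same malachite-green assay. The index is mutant IC50 divided by wild-type IC50.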

[15] = tested on: Hepatocyte; experiment: Cytotoxicity against C57BLKS rat Primary hepatocytes assessed as cell viability by measuring cellular protein level at 10 to 300 uM by bicinchoninic acid method; type: cell-based; method in brief: as §4
[16] = target: T1, Fructose-1,6-bisphosphatase 1 (Homo sapiens) (UniProt P09467); experiment: Inhibition of human FBPase expressed in Escherichia coli BL21 (DE3) at 10 times of IC50 using FBP as substrate incubated for 30 to 180 mins mins by malachite green dye based spectrophotometry
T1 sequence (whole entry): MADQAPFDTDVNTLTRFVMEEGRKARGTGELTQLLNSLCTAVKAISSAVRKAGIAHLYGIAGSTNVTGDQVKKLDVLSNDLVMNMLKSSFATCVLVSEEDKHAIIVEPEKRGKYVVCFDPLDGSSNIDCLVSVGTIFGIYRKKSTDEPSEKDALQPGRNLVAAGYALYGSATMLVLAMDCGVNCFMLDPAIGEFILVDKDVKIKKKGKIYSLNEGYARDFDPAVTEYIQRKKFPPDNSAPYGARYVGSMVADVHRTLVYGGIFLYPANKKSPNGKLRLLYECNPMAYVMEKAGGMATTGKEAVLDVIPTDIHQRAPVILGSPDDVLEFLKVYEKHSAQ
Method in brief: (§6)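 Activity was started with 0.4 mM FBP and 0.8 mM Mg2+. Reactions were stopped with 1 M perchloric acid at 30, 60, 90, 120, 150 and 180 min, and phosphate was then detected by malachite green.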

[17] = target: Fructose-1,6-bisphosphatase 1 (Homo sapiens, UniProt P09467, D128A); experiment: Inhibition of human FBPase D127A mutant expressed in Escherichia coli BL21 (DE3) using FBP as substrate incubated for 5 mins by malachite green dye based spectrophotometry
Sequence of Fructose-1,6-bisphosphatase 1 (Homo sapiens, UniProt P09467, D128A) (P09467 2-338 D128A limits assumed): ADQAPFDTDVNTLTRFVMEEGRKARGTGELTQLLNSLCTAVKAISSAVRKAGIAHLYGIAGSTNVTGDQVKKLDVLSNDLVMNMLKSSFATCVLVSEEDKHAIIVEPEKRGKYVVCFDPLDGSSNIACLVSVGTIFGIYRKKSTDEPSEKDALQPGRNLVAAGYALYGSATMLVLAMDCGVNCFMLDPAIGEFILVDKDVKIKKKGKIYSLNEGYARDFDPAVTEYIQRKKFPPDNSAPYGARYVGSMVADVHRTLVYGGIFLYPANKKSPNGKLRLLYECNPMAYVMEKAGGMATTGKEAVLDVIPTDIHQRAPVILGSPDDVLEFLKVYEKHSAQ
Method in brief: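 Recombinant human FBPase (wild type or point mutants) was expressed in E. coli BL21 (DE3), purified and stored in 50% glycerol at -20 °C. Reactions ran 5 min at 37 °C, and released phosphate was read by malachite green.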

[18] = species on record: Homo sapiens; experiment: Selectivity index, ratio of IC50 for human FBPase D127A mutant expressed in Escherichia coli BL21 (DE3) to IC50 for human FBPase expressed in Escherichia coli BL21 (DE3); method in brief: as §5
[19] = target: T1, Fructose-1,6-bisphosphatase 1 (Homo sapiens); experiment: Reversible inhibition of human FBPase expressed in Escherichia coli BL21 (DE3) at 20 times diluted IC50 using FBP as substrate preincubated for 30 to 180 mins followed by 20 fold compound dilution by malachite green dye based spectrophotometry; method in brief: as §6
[20] = target: T1, Fructose-1,6-bisphosphatase 1 (Homo sapiens); experiment: Competitive inhibition of human FBPase expressed in Escherichia coli BL21 (DE3) using FBP as substrate incubated for 5 mins in presence of Mg2+ by malachite green dye based spectrophotometry
Method in brief: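 Malachite-green phosphate readout of human FBPase (300 nM, E. coli-expressed) in 50 mM Tris-HCl pH 7.4 with 0.4 mM FBP, 5 min at 37 °C. Compound concentration was varied at fixed Mg2+ levels, with Mg2+ raised from 1 mM to 10 mM, to assess competition with Mg2+.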

[21] = target: T2, Fructose-1,6-bisphosphatase 1 (Homo sapiens, UniProt P09467); experiment: Binding affinity to human FBPase expressed in Escherichia coli BL21 (DE3) assessed as dissociation constant at 100 uM by UV-visible spectroscopy
T2 sequence (P09467 whole entry): T1 sequence (whole entry)

[22] = target: T1, Fructose-1,6-bisphosphatase 1 (Homo sapiens); experiment: Binding affinity to human FBPase expressed in Escherichia coli BL21 (DE3) incubated for 2 hrs by LC-MS analysis

Row | Structure (SMILES) | Ratio IC50 [14] | inhibition [16] | IC50 [17] | Ratio IC50 [18] | inhibition [19] | inhibition [20] | Activity [22] | other results
1 | CCOC(=O)C(C)(C)Oc1ccc(F)c(/C=C/[N+](=O)[O-])c1 | > 820 | – | – | – | – | – | – | inhibition [1]: Dose-dependent effect; Activity [2]: Non-Toxic; inhibition [3]: Dose-dependent effect; inhibition [4]: Active; inhibition [5]: Active; viability at 6 h [6]: > 80%; inhibition at 400 µM [7]: 90%; inhibition [8]: inactive; inhibition at 100 µM [9]: 95%; Activity [10]: Non-Toxic; Activity [11]: Non-Toxic; Activity [12]: Non-Toxic; inhibition [13]: Dose-dependent effect; Activity [15]: Non-Toxic
2 | N#Cc1ccc(/C=C/[N+](=O)[O-])cc1 | > 1000 | 100% | 2 µM | 5.7 | Active | Active | Active | Kd [21]: 54 µM
3 | O=[N+]([O-])/C=C/c1cccc(F)c1 | > 1010 | 100% | 4 µM | 13 | Active | Active | Active | –
